According to ChEMBL document CHEMBL3826936, “Alkyne-substituted diminazene as G-quadruplex binders with anticancer activities” (Eur J Med Chem, 2016):
Calls of active or inactive are those of the source. No cut-off for these calls is given here.

How the values were obtained:
[1] = Stabilization of c-MYC Pu27 G-quadruplex DNA (unknown origin) assessed as inhibition of Taq polymerase-mediated polymerization/extension of Pu27 and Pu27rev oligomers at 10 uM preincubated for 6 hrs followed by Taq polymerase addition by PCR stop assay
[2] = Stabilization of c-MYC template Pu27-13,14 mutant DNA (unknown origin) assessed as inhibition of Taq polymerase-mediated polymerization/extension of Pu27-13,14 mutant and Pu27rev oligomers at 25 uM preincubated for 6 hrs followed by Taq polymerase addition by PCR stop assay
[3] = Stabilization of c-MYC template Pu27 mutant DNA (unknown origin) assessed as inhibition of Taq polymerase-mediated polymerization/extension of Pu27 mutant and Pu27rev oligomers at 1 to 25 uM preincubated for 6 hrs followed by Taq polymerase addition by PCR stop assay
[4] = Binding affinity to wild type c-MYC 24-mer G-quadruplex DNA (unknown origin) by isothermal titration calorimetry
[5] = Binding affinity to wild type Bcl2 27-mer G-quadruplex DNA (unknown origin) by isothermal titration calorimetry
[6] = Selectivity ratio of Kd for 8-bp AT rich duplex DNA (unknown origin) to Kd for wild type c-MYC 24-mer G-quadruplex DNA (unknown origin)
[7] = Selectivity ratio of Kd for 8-bp AT rich duplex DNA (unknown origin) to Kd for wild type Bcl2 27-mer G-quadruplex DNA (unknown origin)
[8] = Binding affinity to 8-bp AT rich duplex DNA (unknown origin) by isothermal titration calorimetry
[9] = Binding affinity to 5'-FAM/3'-TAMRA labeled c-MYC 22-mer G-quadruplex DNA (unknown origin) assessed as change in melting temperature at 4 uM after 12 hrs by TR-FRET assay
Method in brief: (§1)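 Dual-labeled FAM/TAMRA oligos diluted to 800 nM in 60 mM potassium cacodylate (pH 7.2), annealed 10 min at 85 °C and cooled to room temperature. Mixed 1:1 with ligand at […] in the same buffer. Equilibrated at least 12 h at 4 °C. ΔT1/2 taken as melting temperature with minus without ligand, in triplicate, averaged.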

[10] = Binding affinity to 5'-FAM/3'-TAMRA labeled F21T 21-mer G-quadruplex DNA (unknown origin) assessed as change in melting temperature at 4 uM after 12 hrs by TR-FRET assay; method in brief: as §1
[11] = Binding affinity to 5'-FAM/3'-TAMRA labeled c-kit2 26-mer G-quadruplex DNA (unknown origin) assessed as change in melting temperature at 4 uM after 12 hrs by TR-FRET assay; method in brief: as §1
[12] = Binding affinity to 5'-FAM/3'-TAMRA labeled k-RAS21R 21-mer G-quadruplex DNA (unknown origin) assessed as change in melting temperature at 4 uM after 12 hrs by TR-FRET assay; method in brief: as §1
[13] = Binding affinity to 5'-FAM/3'-TAMRA labeled 26-mer duplex DNA (unknown origin) assessed as change in melting temperature at 4 uM after 12 hrs by TR-FRET assay
[14] = Antiproliferative activity against human OVCAR3 cells after 72 hrs by WST-1 assay; format: functional; conditions: OVCAR-3, 72 h
Method in brief: (§2)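 Cells seeded in 96-well plates the afternoon before treatment, at numbers keeping them in log-phase growth; about 18 h later, compounds semi-serially diluted in DMSO then growth medium and added. Incubation 72 h, then WST-1 added and plates read after 4 more hours at 37 °C. GI50 derived from curve fits; viability expressed relative to DMSO control.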

[15] = Antiproliferative activity against human PC3 cells assessed as cell viability at 20 uM after 72 hrs by WST-1 assay relative to control; format: functional; conditions: PC-3, 72 h, read-out: Activity; method in brief: as §2
MDA-MB-231 [16] = test: Antiproliferative activity against human MDA-MB-231 cells assessed as cell viability at 20 uM after 72 hrs by WST-1 assay relative to control; format: functional; conditions: MDA-MB-231, 72 h, read-out: Activity; method in brief: as §2
[17] = Antiproliferative activity against human bone marrow cells assessed as cell viability at 20 uM after 72 hrs by WST-1 assay relative to control; format: cell-based; conditions: read-out: Activity; method in brief: as §2
[18] = Antiproliferative activity against human MCR5A cells assessed as cell viability at 20 uM after 72 hrs by WST-1 assay relative to control; format: cell-based; conditions: read-out: Activity; method in brief: as §2
[19] = Binding affinity to 5'-FAM/3'-TAMRA labeled c-MYC 22-mer G-quadruplex DNA (unknown origin) at 4 uM in presence of 26-mer duplex DNA by TR-FRET assay
[20] = Binding affinity to c-kit1 22-mer G-quadruplex DNA (unknown origin) at 150 uM incubated for 2 hrs by 1H NMR method
[21] = Binding affinity to c-MYC2345 G-quadruplex DNA (unknown origin) at 150 uM incubated for 2 hrs by 1H NMR method
[22] = Binding affinity to 8-bp AT rich duplex DNA (unknown origin) at 150 uM incubated for 2 hrs by 1H NMR method
[23] = Stabilization of c-MYC pu27 G-quadruplex DNA (unknown origin) assessed as inhibition of Taq polymerase-mediated polymerization/extension of Pu27 and Pu27rev oligomers at 100 uM preincubated for 6 hrs followed by Taq polymerase addition by PCR stop assay
[24] = Stabilization of c-MYC template Pu27-13,14 mutant DNA (unknown origin) assessed as inhibition of Taq polymerase-mediated polymerization/extension of Pu27-13,14 mutant and Pu27rev oligomers at 100 uM preincubated for 6 hrs followed by Taq polymerase addition by PCR stop assay
[25] = Stabilization of c-MYC template Pu27 mutant DNA (unknown origin) assessed as inhibition of Taq polymerase-mediated polymerization/extension of Pu27 mutant and Pu27rev oligomers at 1 to 100 uM preincubated for 6 hrs followed by Taq polymerase addition by PCR stop assay
[26] = molecular target: Telomerase reverse transcriptase (Homo sapiens) (UniProt O14746); test: Inhibition of telomerase activity in human MDA-MB-231 cells using amplifour TS primer at 12.4 uM preincubated for 48 hrs followed by primer addition measured after 30 mins by fluorescence plate reader analysis relative to control; format: cell-based
Method in brief: (§3)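 MDA-MB-231 seeded at 2 × 10^5 cells per T-25 flask the evening before, then treated with vehicle or compound for 48 or 72 h. Harvested cells lysed in CHAPS buffer with RNase inhibitor, 30 min on ice; supernatant kept after 12,000 × g spin. TRAPeze XL fluorescence assay used 1000 cell-equivalents, 30 min at 30 °C; TPG units from product/internal-standard ratio; inhibition relative to untreated cells.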

[27] = molecular target: Telomerase reverse transcriptase (Homo sapiens) (UniProt O14746); test: Inhibition of telomerase activity in human MDA-MB-231 cells using amplifour TS primer at 12.4 uM preincubated for 72 hrs followed by primer addition measured after 30 mins by fluorescence plate reader analysis relative to control; format: cell-based; method in brief: as §3
MDA-MB-231 [28] = test: Binding affinity to c-MYC G-quadruplex DNA in human MDA-MB-231 cells assessed as inhibition of c-MYC protein expression at 19.5 uM incubated for 6 hrs by Western blot analysis relative to control; format: cell-based
Method in brief: (§4)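 MDA-MB-231 cells, grown in DMEM with 10% heat-inactivated FBS at 37 °C and 5% CO2, exposed for 6 or 24 h; DMSO vehicle as comparator. Cells harvested, PBS-washed, lysed in RIPA with protease inhibitors. Blots probed with c-MYC antibody (1:1000) and HRP anti-rabbit IgG (1:10,000), β-actin as loading control. Densitometry given as percent of vehicle at each time point.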

MDA-MB-231 [29] = test: Binding affinity to c-MYC G-quadruplex DNA in human MDA-MB-231 cells assessed as inhibition of c-MYC protein expression at 19.5 uM incubated for 24 hrs by Western blot analysis relative to control; format: cell-based; method in brief: as §4
[30] = Antiproliferative activity against human PC3 cells after 72 hrs by WST-1 assay; format: functional; conditions: PC-3, 72 h; method in brief: as §2
MDA-MB-231 [31] = test: Antiproliferative activity against human MDA-MB-231 cells after 72 hrs by WST-1 assay; format: functional; conditions: MDA-MB-231, 72 h; method in brief: as §2
[32] = molecular target: Telomerase reverse transcriptase (Homo sapiens) (UniProt O14746); test: Inhibition of telomerase activity in human MDA-MB-231 cells using amplifour TS primer at 11 uM preincubated for 48 to 72 hrs followed by primer addition measured after 30 mins by fluorescence plate reader analysis relative to control; format: cell-based; method in brief: as §3
[33] = molecular target: Telomerase reverse transcriptase (Homo sapiens) (UniProt O14746); test: Inhibition of telomerase activity in human MDA-MB-231 cells using amplifour TS primer preincubated for 48 to 72 hrs followed by primer addition measured after 30 mins by fluorescence plate reader analysis relative to control; format: cell-based
Method in brief: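 MDA-MB-231 cells, 2 × 10⁵ per T-25 flask, were treated the next morning with vehicle or compound at 0.5×, 1×, 2× or 4× GI50. After 48 or 72 h they were lysed in CHAPS buffer with RNase inhibitor on ice for 30 min. Lysate (1000 cell-equivalents) went into a fluorescent TRAP reaction at 30 °C for 30 min. TPG units were taken against an internal standard, and inhibition was expressed relative to untreated cells.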

MDA-MB-231 [34] = test: Binding affinity to c-MYC G-quadruplex DNA in human MDA-MB-231 cells assessed as inhibition of c-MYC protein expression at 27.25 uM incubated for 6 hrs by Western blot analysis relative to control; format: cell-based; method in brief: as §4
MDA-MB-231 [35] = test: Binding affinity to c-MYC G-quadruplex DNA in human MDA-MB-231 cells assessed as inhibition of c-MYC protein expression at 27.25 uM incubated for 24 hrs by Western blot analysis relative to control; format: cell-based; method in brief: as §4
[36] = Antiproliferative activity against human bone marrow cells after 72 hrs by WST-1 assay; format: cell-based, Bone marrow cell
Method in brief: (§5)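 Cells seeded the afternoon before treatment at densities giving log-phase growth; about 18 h later compounds, semi-serially diluted in DMSO then growth medium, were added. After 72 h WST-1 was added, with a further 4 h at 37 °C before plate reading. GI50 values were calculated from the curves. NBM was grown in RPMI; MCR5A was handled per ATCC.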

[37] = Antiproliferative activity against human MCR5A cells after 72 hrs by WST-1 assay; format: cell-based; method in brief: as §5
MDA-MB-231 [38] = test: Cytotoxicity against human MDA-MB-231 cells assessed as reduction in cell viability at 27.25 uM after 24 hrs by […]; conditions: mda-mb-231, 24 h

Sequence of Telomerase reverse transcriptase (Homo sapiens) (O14746 whole entry): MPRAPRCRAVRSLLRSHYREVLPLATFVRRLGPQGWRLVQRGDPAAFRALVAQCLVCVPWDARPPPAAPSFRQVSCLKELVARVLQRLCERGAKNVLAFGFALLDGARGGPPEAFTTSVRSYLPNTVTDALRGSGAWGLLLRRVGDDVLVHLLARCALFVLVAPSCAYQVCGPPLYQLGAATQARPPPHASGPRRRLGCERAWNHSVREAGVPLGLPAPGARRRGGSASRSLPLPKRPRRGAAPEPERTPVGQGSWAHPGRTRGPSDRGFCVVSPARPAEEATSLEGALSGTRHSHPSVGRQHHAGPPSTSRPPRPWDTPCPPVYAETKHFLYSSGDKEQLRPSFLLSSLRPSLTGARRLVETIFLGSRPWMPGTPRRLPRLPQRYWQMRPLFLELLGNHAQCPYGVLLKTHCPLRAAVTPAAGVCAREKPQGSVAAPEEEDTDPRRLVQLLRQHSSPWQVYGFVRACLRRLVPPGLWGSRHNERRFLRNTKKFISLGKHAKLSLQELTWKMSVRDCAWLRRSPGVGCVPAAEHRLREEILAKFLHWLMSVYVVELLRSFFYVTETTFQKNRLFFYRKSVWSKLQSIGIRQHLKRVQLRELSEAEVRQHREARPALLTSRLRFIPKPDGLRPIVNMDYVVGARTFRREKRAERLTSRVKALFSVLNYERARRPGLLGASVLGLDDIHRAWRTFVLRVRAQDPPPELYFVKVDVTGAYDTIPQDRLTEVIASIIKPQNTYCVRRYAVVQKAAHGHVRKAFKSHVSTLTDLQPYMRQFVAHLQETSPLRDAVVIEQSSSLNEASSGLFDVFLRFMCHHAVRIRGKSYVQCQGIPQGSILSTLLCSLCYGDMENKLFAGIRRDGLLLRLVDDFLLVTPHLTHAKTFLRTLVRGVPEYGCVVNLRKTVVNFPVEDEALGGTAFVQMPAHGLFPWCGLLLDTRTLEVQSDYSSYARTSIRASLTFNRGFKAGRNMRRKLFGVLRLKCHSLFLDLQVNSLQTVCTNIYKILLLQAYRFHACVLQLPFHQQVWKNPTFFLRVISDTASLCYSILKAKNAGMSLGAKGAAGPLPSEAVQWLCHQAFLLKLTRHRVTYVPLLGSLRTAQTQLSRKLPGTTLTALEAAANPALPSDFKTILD

ΔTm [9] [°C]	ΔTm [10] [°C]	ΔTm [11] [°C]	ΔTm [12] [°C]	ΔTm [13] [°C]	Activity [19]	Activity [20]	Activity [21]	Activity [22]	inhibition [23]	inhibition [24]	inhibition [25]	GI50 (MDA-MB-231 [31]) [µM]	Structure (SMILES)	GI50 [14] [µM]	GI50 [30] [µM]	also measured
18.3	16.6	11.7	24.1	6.8									N=C(N)c1ccc(/N=N/Nc2ccc(C(=N)N)cc2)cc1 [DIMINAZENE]	> 25		inhibition [1]: Active; inhibition [2]: Active; inhibition [3]: Active; Kd [4]: 0.001 µM; Kd [5]: 0.001 µM; Selectivity ratio [6]: 1000; Selectivity ratio [7]: 1000; Kd [8]: 1 µM; viability at 20 µM [15]: ≥ 75%; viability at 20 µM (MDA-MB-231 [16]): ≥ 75%
8.8	< 5	5.12	2.7	< 5	inactive	Active	Active	inactive	Active	inactive	inactive	6.2	N=C(N)c1ccc(/N=N/Nc2ccccc2C#Cc2ccc(F)cc2)cc1	9.5	7.4	viability at 72 h, 20 µM [17]: ≥ 75%; viability at 72 h, 20 µM [18]: ≥ 75%; inhibition [26]: 20%; inhibition [27]: 30%; inhibition (MDA-MB-231 [28]): inactive; inhibition (MDA-MB-231 [29]): 100%
8.6	< 5	5.67	6.9	< 5	inactive	Active	Active	inactive	Active	inactive	inactive	5.5	N=C(N)c1ccc(/N=N/Nc2cccc(C#Cc3ccc(F)cc3)c2)cc1	5	5.3	inhibition [32]: < 50%; inhibition [33]: Dose-dependent effect; inhibition (MDA-MB-231 [34]): 40%; inhibition (MDA-MB-231 [35]): 67%; GI50 at 72 h [36]: 5.6 µM; GI50 at 72 h [37]: 8.3 µM; Activity (MDA-MB-231 [38]): Toxic
